Measured values reported in ChEMBL document CHEMBL4376888, “Discovery of Potent, Selective, and Direct Acid Sphingomyelinase Inhibitors with Antidepressant Activity” (J Med Chem, 2020).
Active and inactive are the calls of the source. The rule behind the calls is not given here.

What was measured:
[1] = target: T1, Sphingomyelin phosphodiesterase (Homo sapiens, UniProt P17405); test: Inhibition of human Huh7 cell derived acid sphingomyelinase using NBD-sphingomyelin as substrate after 30 mins by fluorescence based assay
T1 sequence (P17405 whole entry): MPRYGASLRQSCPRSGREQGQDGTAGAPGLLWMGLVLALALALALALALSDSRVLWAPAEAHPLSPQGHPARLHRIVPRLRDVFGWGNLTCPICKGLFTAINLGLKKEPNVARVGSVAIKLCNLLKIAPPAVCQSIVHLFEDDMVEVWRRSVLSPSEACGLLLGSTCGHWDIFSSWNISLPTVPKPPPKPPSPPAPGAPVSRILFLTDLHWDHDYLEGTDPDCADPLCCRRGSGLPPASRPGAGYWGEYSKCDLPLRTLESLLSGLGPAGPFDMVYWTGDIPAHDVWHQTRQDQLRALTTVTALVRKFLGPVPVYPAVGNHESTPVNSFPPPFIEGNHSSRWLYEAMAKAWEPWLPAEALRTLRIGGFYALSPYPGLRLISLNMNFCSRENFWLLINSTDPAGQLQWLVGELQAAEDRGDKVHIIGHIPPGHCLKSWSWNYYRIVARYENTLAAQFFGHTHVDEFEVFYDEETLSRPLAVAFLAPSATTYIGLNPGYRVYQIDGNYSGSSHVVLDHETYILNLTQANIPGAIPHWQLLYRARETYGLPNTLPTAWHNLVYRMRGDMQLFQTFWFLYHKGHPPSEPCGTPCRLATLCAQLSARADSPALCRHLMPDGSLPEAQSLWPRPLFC
How it was run: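 Cultured cells were lysed in 25 mM Tris-HCl pH 7.4, 5 mM EDTA, sonicated and cleared at 300 g. 400 μg protein incubated with NBD-sphingomyelin in 100 mM sodium acetate pH 4.7, 1% Triton X-100, 40 mM CaCl2, 100 μM ZnCl2. Inhibitors added in DMSO, 37 °C, 30 min. Stopped with chloroform/methanol 2:1; NBD-ceramide fluorescence after TLC.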

[2] = Drug uptake in human CMEC/D3 cells at 40 uM after 0.5 to 4 hrs by HPLC analysis; type: ADME, cell-based; details: hcmec/d3, 40 µM
How it was run: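 hCMEC/D3 cells seeded at 2×10^5/well and grown to 80%. Compound added at a final 40 μM; serum-free medium as control. At time points, cells washed with ice-cold PBS, lysed on ice 30 min, spun 12000 rpm, 4 °C, 15 min. Lysate protein by BCA and compound content measured; uptake rate = lysate concentration/dose concentration. n=3.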

[3] = Drug concentration in Sprague-Dawley rat brain at 48 mg/kg, ip after 0.5 hrs by LC-MS/MS analysis; type: ADME, organism-based; details: read-out: Drug uptake
How it was run: (§1)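 Nine female SD rats, three per time point, single ip dose of 48 mg/Kg. At 0.5, 2 and 4 h rats were anesthetized with CO2. Heart blood was taken into EDTA-K2 and centrifuged 1500 g, 10 min, for plasma. Brain was weighed and homogenized 1:5 in 20% methanol-water. LC-MS/MS on a C18 column. Mean of 3.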

[4] = Drug concentration in Sprague-Dawley rat brain at 48 mg/kg, ip after 2 hrs by LC-MS/MS analysis; type: ADME, organism-based; details: read-out: Drug uptake; how it was run: as §1
[5] = Drug concentration in Sprague-Dawley rat brain at 48 mg/kg, ip after 4 hrs by LC-MS/MS analysis; type: ADME, organism-based; details: read-out: Drug uptake; how it was run: as §1
[6] = Drug concentration in Sprague-Dawley rat plasma at 48 mg/kg, ip after 0.5 hrs by LC-MS/MS analysis; type: ADME, organism-based; how it was run: as §1
[7] = Drug concentration in Sprague-Dawley rat plasma at 48 mg/kg, ip after 2 hrs by LC-MS/MS analysis; type: ADME, organism-based; how it was run: as §1
[8] = Drug concentration in Sprague-Dawley rat plasma at 48 mg/kg, ip after 4 hrs by LC-MS/MS analysis; type: ADME, organism-based; how it was run: as §1
[9] = Ratio of drug uptake in Sprague-Dawley rat brain to plasma at 48 mg/kg, ip after 30 mins by LC-MS/MS analysis; type: ADME, organism-based; details: read-out: BPR; how it was run: as §1
[10] = Ratio of drug uptake in Sprague-Dawley rat brain to plasma at 48 mg/kg, ip after 2 hrs by LC-MS/MS analysis; type: ADME, organism-based; details: read-out: BPR; how it was run: as §1
Rattus norvegicus [11] = test: Antidepressant activity in ip dosed Sprague-Dawley rat model of reserpine-induced depression assessed as increase in sugar consumption treated twice daily for 2 weeks measured after 2 days of […] followed by 20 hrs water depletion and fasting by sugar water preference test; type: functional, organism-based
How it was run: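 Reserpine model (4 mg/Kg ip daily) in female SD rats, treated ip twice daily for two weeks in DMSO/Tween 80/glucose vehicle. Drinking water replaced with 10% sucrose for 48 h, then food and water withheld for 20 h. Rats then given 10% sucrose and intake volume measured. n=8, mean ± SD.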

Rattus norvegicus [12] = test: Antidepressant activity in Sprague-Dawley rat model of reserpine-induced depression assessed as reduction in total time spent in center at 6 to 24 mg/kg, ip administered twice daily for 2 weeks measured for 5 mins by open field test; type: functional, organism-based
How it was run: (§2)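 Female SD rats (6-8 weeks, 200 g) given reserpine 4 mg/Kg ip daily to induce depression; test agent in 5% DMSO, 2% Tween 80, 5% glucose, ip twice daily for two weeks. Open field: 100×100 cm box, 25 squares, walls about 42 cm, tested 7:30–12:00. Rat placed in central square; centre time, grid crossings, rearing and grooming recorded over 5 min. n=8, mean ± SD.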

Rattus norvegicus [13] = test: Antidepressant activity in Sprague-Dawley rat model of reserpine-induced depression assessed as increase in times passing the grid at 6 to 24 mg/kg, ip administered twice daily for 2 weeks measured for 5 mins by open field test; type: functional, organism-based; how it was run: as §2
Rattus norvegicus [14] = test: Antidepressant activity in Sprague-Dawley rat model of reserpine-induced depression assessed as increase in grooming frequency at 6 to 24 mg/kg, ip administered twice daily for 2 weeks measured for 5 mins by open field test; type: functional, organism-based; how it was run: as §2
Rattus norvegicus [15] = test: In vivo inhibition of acid sphingomyelinase in Sprague-Dawley rat model of reserpine-induced depression assessed as residual enzyme activity in hippocampus at 24 mg/kg, ip administered twice daily for 2 weeks measured post-last dose by NBD-sphingomyelin substrate-based fluorescence assay (reference value: 73%); type: functional
How it was run: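 Cortex and hippocampus taken from half brain of reserpine-model rats treated ip twice daily for two weeks. Total protein by BCA. ASM assay on 300 μg protein with 4 μg NBD-sphingomyelin, run as the in vitro assay. NBD-ceramide fluorescence on TLC, expressed relative to normal control set at 100%. n=5, mean ± SD.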

[16] = target: T1, Sphingomyelin phosphodiesterase; test: Inhibition of recombinant human acid sphingomyelinase (His62 to Pro628 residues) using NBD-sphingomyelin as substrate after 30 mins by fluorescence based assay
How it was run: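 Buffer 100 mM sodium acetate pH 4.7, 1% Triton X-100, 40 mM CaCl2, 100 μM ZnCl2. Inhibitors in DMSO at various concentrations, 37 °C, 30 min. NBD-ceramide fluorescence after chloroform/methanol extraction and TLC.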

Rattus norvegicus [17] = test: In vivo inhibition of acid sphingomyelinase in Sprague-Dawley rat model of reserpine-induced depression assessed as reduction in enzyme activity in cerebral cortex at 24 mg/kg, ip administered twice daily for 2 weeks measured post-last dose by NBD-sphingomyelin substrate-based fluorescence assay (reference value: 53%); set-up: scale not given: the % may be the effect or the level left

O=C(NO)c1cc(OCc2ccc(-c3ccc(Cl)cc3)cc2)no1
IC50 [1]: 0.32 µM | Drug uptake [2]: Active | concentration at 0.5 h [3]: 2120 ng/g | concentration at 2 h [4]: 4760 ng/g | concentration at 4 h [5]: 1300 ng/g | concentration at 0.5 h [6]: 709 ng/mL | concentration at 2 h [7]: 762 ng/mL | concentration at 4 h [8]: 144 ng/mL | Kp at 0.5 h [9]: 2.94 | Kp at 2 h [10]: 6.49 | Activity (Rattus norvegicus [11]): Dose-dependent effect | Activity (Rattus norvegicus [12]): Active | Activity (Rattus norvegicus [13]): Active | Activity (Rattus norvegicus [14]): Active | Activity (Rattus norvegicus [15]): 33% | IC50 [16]: 3.37 µM | Activity (Rattus norvegicus [17]): 27%
